The text below walks through data of ChEMBL document CHEMBL2010708, “Rigid Analogues of Antimitotic Indolobenzazepinones: New Insights into Tubulin Binding via Molecular Modeling” (ACS Med Chem Lett, 2011).

pIC50: −log10 of the molar value.

The test system of assay [1] is KB. The assay is described as follows: Antiproliferative activity against human KB cells at 10 uM after 72 hrs by fluorescence method. In kind it is functional. To be noted: read-out: GI. The method in brief:
(§1)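 KB cells. Growth inhibition was recorded as a percentage at fixed 10 and 1 μM concentrations, with IC50 determined separately for selected compounds.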

Assay [2] concerns KB. The assay is described as follows: Antiproliferative activity against human KB cells at 1 uM after 72 hrs by fluorescence method. The format is functional. Conditions: read-out: GI. The method in brief:
as §1

The nature of assay [3]: Inhibition of tubulin polymerization.
Assay [4] deals with KB. The assay can be described thus: Antiproliferative activity against human KB cells after 72 hrs by fluorescence method. The format is functional, cell-based. The method in brief: as §1
The test system of assay [5] is HCT-116. The assay is described as follows: Antiproliferative activity against human HCT116 cells at 10 uM after 72 hrs by fluorescence method. In kind it is functional. Conditions: HCT-116, 72 h, read-out: GI. Put shortly:
(§2)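 Panel of HCT116, MCF7 and HL60 cancer cells, each paired with a resistant counterpart (HCT15, MCF7R, HL60R). Growth inhibition was recorded as a percentage at 10 and 1 μM of test compound.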

Assay [6] relates to HCT-116. The assay can be described thus: Antiproliferative activity against human HCT116 cells at 1 uM after 72 hrs by fluorescence method. In kind it is functional. Conditions: HCT-116, 72 h, read-out: GI. Put shortly:
as §2

In assay [7] the test system is HCT-15. The assay can be described thus: Antiproliferative activity against human HCT15 cells at 10 uM after 72 hrs by fluorescence method. To be noted: HCT-15, 72 h, read-out: GI. In kind it is functional. Put shortly:
as §2

Assay [8] deals with HCT-15. The assay can be described thus: Antiproliferative activity against human HCT15 cells at 1 uM after 72 hrs by fluorescence method. In kind it is functional. Conditions: HCT-15, 72 h, read-out: GI. The method in brief: as §2
For assay [9], the system named is MCF7. The assay can be described thus: Antiproliferative activity against human MCF7 cells at 10 uM after 72 hrs by fluorescence method. To be noted: MCF7, 72 h, read-out: GI. In kind it is functional. The method in brief:
as §2

Assay [10] concerns MCF7. The assay can be described thus: Antiproliferative activity against human MCF7 cells at 1 uM after 72 hrs by fluorescence method. In kind it is functional. Conditions: MCF7, 72 h, read-out: GI. Put shortly: as §2
A short description of assay [11]: Antiproliferative activity against human MCF7/R cells at 10 uM after 72 hrs by fluorescence method. In kind it is functional. Conditions: MCF7R, read-out: GI. Put shortly:
as §2

Assay [12] is described as follows: Antiproliferative activity against human MCF7/R cells at 1 uM after 72 hrs by fluorescence method. In kind it is functional. Conditions: MCF7R, read-out: GI. Put shortly:
as §2

Assay [13] concerns HL-60. The assay is described as follows: Antiproliferative activity against human HL60 cells at 10 uM after 72 hrs by fluorescence method. The format is functional. To be noted: HL-60, 72 h, read-out: GI. Put shortly: as §2
The test system of assay [14] is HL-60. The assay can be described thus: Antiproliferative activity against human HL60 cells at 1 uM after 72 hrs by fluorescence method. Conditions: HL-60, 72 h, read-out: GI. The format is functional. Put shortly: as §2
Assay [15] is described as follows: Antiproliferative activity against human HL60R cells at 10 uM after 72 hrs by fluorescence method. The format is functional. To be noted: read-out: GI. The method in brief: as §2
Assay [16] in a line: Antiproliferative activity against human HL60R cells at 1 uM after 72 hrs by fluorescence method. The format is functional. To be noted: read-out: GI. Put shortly: as §2

On to `O=C1NC2CCc3cccc(c32)-c2c1[nH]c1ccccc21` (centres undefined), for which the inhibition of growth at 10 µM stood at 81% in assay [1]; 80% in [5]; 87% in assay [7]; 39% in assay [9]; 72% in assay [11]; 90% in assay [13]. For the same compound, the inhibition of growth at 10 µM in assay [15] was determined as 81%. Moreover, the inhibition of growth at 1 µM in [2] was 63%; in [6], 64%; in assay [8] it was 75%; in assay [10], 46%; in [12], 67%; in assay [14] it was 83%. Moreover, the inhibition of growth at 1 µM in [16] was found to be 70%. For the same compound, the results for the pIC50 in assay [3] and in assay [4] were 5.28 and 6.05, respectively.
Consider `O=C1c2[nH]c3ccccc3c2-c2ccccc2C2CCCN12` (centres undefined), for which the inhibition of growth at 10 µM was found to be 100% in assay [1]; 81% in assay [5]; 84% in assay [7]; 55% in [9]; 75% in [11]; 84% in assay [13]. Also, the inhibition of growth at 10 µM in assay [15] worked out at 80%. Also, the inhibition of growth at 1 µM was determined as 27% in assay [2]; 64% in assay [6]; 78% in assay [8]; 28% in assay [10]; 56% in assay [12]; 49% in [14]. For the same compound, the inhibition of growth at 1 µM in assay [16] turned out to be 49%. In addition, the pIC50 – broadly, −log10 of the IC50, conventionally taken in molar units – was 5.38 in assay [3] and 5.30 in assay [4].
`CC[C@H]1c2ccccc2-c2c([nH]c3ccccc23)C(=O)N1C`: the inhibition of growth at 10 µM in assay [1] was 100%; in assay [5], 100%; in [7], 100%; in assay [9] it was 96%; in [11] it was 92%; in [13] it was 100%. Moreover, in assay [15], the inhibition of growth at 10 µM is 89%. The inhibition of growth at 1 µM in assay [2] came to 100%; in [6], 91%; in assay [8], 92%; in assay [10] it was 85%; in assay [12] it was 75%; in assay [14] it was 85%. Further, the inhibition of growth at 1 µM in assay [16] came out at 70%. Also, the pIC50 in assay [3] is 5.39; in assay [4], 8.70.
Consider `CC[C@@H]1NC(=O)c2[nH]c3ccccc3c2-c2ccccc21`, for which the inhibition of growth at 10 µM in assay [1] was 100%; in [5], 100%; in [7], 100%; in [9] it was 92%; in assay [11], 96%; in assay [13] it was 100%. For the same compound, the inhibition of growth at 10 µM in assay [15] came to 95%. Besides, the inhibition of growth at 1 µM turned out to be 100% in assay [2]; 85% in [6]; 94% in [8]; 82% in [10]; 84% in assay [12]; 90% in assay [14]. The inhibition of growth at 1 µM in [16] came to 78%. The pIC50 in [3] is 5.74; in assay [4] it was 7.46.
